Reference: ChEMBL document CHEMBL4251617, “Synthesis and anticancer activity of novel water soluble benzimidazole carbamates” (Eur J Med Chem, 2018)
Active and inactive are the calls of the source. The rule behind the calls is not given here.

Assays:
[1] = Cytotoxicity against human PC3MLN4 cells assessed as cell viability at 10 uM after 72 hrs by MTT assay relative to control; assay type: functional; details: read-out: Activity
[2] = Cytotoxicity against human PC3MLN4 cells assessed as cell viability at 1 uM after 72 hrs by MTT assay relative to control; assay type: functional; details: read-out: Activity
[3] = system: PC-3; assay: Cytotoxicity against human PC3 cells assessed as cell viability at 10 uM after 72 hrs by MTT assay relative to control; assay type: functional; details: PC-3, 72 h, read-out: Activity
[4] = system: PC-3; assay: Cytotoxicity against human PC3 cells assessed as cell viability at 1 uM after 72 hrs by MTT assay relative to control; assay type: functional; details: PC-3, 72 h, read-out: Activity
[5] = system: A549; assay: Cytotoxicity against human A549 cells assessed as cell viability at 10 uM after 72 hrs by MTT assay relative to control; assay type: functional; details: A549, 72 h, read-out: Activity
[6] = system: A549; assay: Cytotoxicity against human A549 cells assessed as cell viability at 1 uM after 72 hrs by MTT assay relative to control; assay type: functional; details: A549, 72 h, read-out: Activity
[7] = system: A549/TR; assay: Cytotoxicity against human A549/TR cells assessed as reduction in cell viability after 72 hrs by MTT assay; assay type: functional, cell-based
Procedure, shortened: (§1)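 Cells seeded per well at 5 X 10^3 (PC3MLN4, A549, Calu1, H157, A549-TR), 6 X 10^3 (PC3) or 8 X 10^3 (SKOV3). SKOV3 grown in McCoy's 5A, others in RPMI-1640, 10% FBS. Next day 2X drug added, 3.2 nM-50 µM five-fold dilutions, 72 hr.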

[8] = system: Mus musculus; assay: Toxicity in nude mouse xenografted with human PC3MLN4 cells assessed as reduction in body weight at 30 mg/kg, ip administered every other day 3 times per week for 2 weeks measured 3 times per week during compound dosing relative to control; assay type: organism-based; set-up: scale not given: the % may be the effect or the level left; details: in vivo, 336 h
Procedure, shortened: (§2)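 PC3MLN4 cells (1 X 10^6) in growth factor reduced Matrigel/HBSS injected subcutaneously between the scapulae of athymic nude mice. Dosing began day 13 at tumor volume about 35 mm3. Randomized groups of 4-5 mice got 30 mg/kg IP in 5% DMSO/HBSS, or vehicle alone. Tumor (calipers) and body weight measured on dosing days and 3 days after last dose. Mean ± SEM, t-test.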

[9] = Cytotoxicity against human PC3MLN4 cells assessed as reduction in cell viability after 48 hrs by cyquant reagent based fluorescence spectrometric assay; assay type: functional
Procedure, shortened: (§3)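 3 X 10^5 cells per well seeded overnight, then exposed 48 hr. Cells harvested, washed, frozen at -80 °C overnight, thawed, and CyQuant reagent added with fluorescence read at 485 nm. Survival as % of vehicle-treated cells. EC50 (50% survival reduction) by median-dose effect analysis.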

[10] = system: PC-3M; assay: Cytotoxicity against human PC3M cells assessed as reduction in cell viability after 48 hrs by cyquant reagent based fluorescence spectrometric assay; assay type: functional; procedure, shortened: as §3
[11] = system: NCI-H157; assay: Cytotoxicity against human NCI-H157 cells assessed as reduction in cell viability after 72 hrs by MTT assay; assay type: functional, cell-based; details: NCI-H157, 72 h; procedure, shortened: as §1
[12] = system: Calu-1; assay: Cytotoxicity against human Calu1 cells assessed as reduction in cell viability after 72 hrs by MTT assay; assay type: functional, cell-based; details: Calu-1, 72 h; procedure, shortened: as §1
[13] = system: A549; assay: Cytotoxicity against human A549 cells assessed as reduction in cell viability after 72 hrs by MTT assay; assay type: functional, cell-based; details: A549, 72 h; procedure, shortened: as §1
[14] = system: PC-3; assay: Cytotoxicity against human PC3 cells assessed as reduction in cell viability after 72 hrs by MTT assay; assay type: functional, cell-based; details: PC-3, 72 h; procedure, shortened: as §1
[15] = Cytotoxicity against human PC3MLN4 cells assessed as reduction in cell viability after 72 hrs by MTT assay; assay type: functional, cell-based; procedure, shortened: as §1
[16] = system: SK-OV-3; assay: Cytotoxicity against human SKOV3 cells assessed as reduction in cell viability after 72 hrs by MTT assay; assay type: functional, cell-based; details: SK-OV-3, 72 h; procedure, shortened: as §1
[17] = species on record: Homo sapiens; assay: Cell cycle arrest in human PC3MLN4 cells assessed as accumulation at G2/M phase at 1 uM after 24 hrs by propidium iodide staining based flow cytometry; assay type: functional
Procedure, shortened: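 PC3MLN4 cells seeded 3 X 10^5/well, next day treated 24 hr at 1 µM, nocodazole 1 µM as control. Floating and adherent cells pooled, fixed in cold 70% ethanol 30 min, then PI plus RNase A for 30 min. 15 X 10^3 cells acquired by FACS. G1/S/G2 fractions from Dean-Jett-Fox fit.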

[18] = species on record: Homo sapiens; assay: Disruption of microtubule dynamics in human PC3MLN4 cells at 1 uM after 48 hrs by immunofluorescence microscopic method; assay type: cell-based
Procedure, shortened: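 PC3MLN4 cells on coverslips were treated 48 hr at 1 µM. They were fixed in 4% PFA 15 min and permeabilized in 0.2% Triton X-100 8 min. Blocking was 2% goat serum/2% BSA 1 hr. Anti-α-tubulin 1:200 for 1 hr was followed by Alexa Fluor 488 secondary 1:400 for 45 min, with DAPI 500 nM counterstain and imaging at 100X and 200X.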

[19] = Antitumor activity against human PC3MLN4 cells xenografted in nude mouse assessed as reduction in tumor volume at 30 mg/kg, ip administered every other day 3 times per week for 2 weeks; assay type: functional; procedure, shortened: as §2
[20] = Selectivity ratio of EC50 for cytotoxicity against human PC3M cells to EC50 for cytotoxicity against human PC3MLN4 cells; assay type: functional
[21] = species on record: Homo sapiens; assay: Upregulation of Cyclin-B1 protein expression in human PC3MLN4 cells at 1 uM after 24 hrs by Western blot method; assay type: functional, cell-based
Procedure, shortened: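 PC3MLN4 cells were treated 24 hr and lysed in 50 mM Tris pH 7.5, 150 mM NaCl, 10 mM NaF, 0.5% NP40 with protease inhibitors. Equal protein (BCA) was run on SDS-PAGE and transferred to nitrocellulose, then blocked in 5% milk/TBST. Blots were probed for cyclin B1 with GAPDH as loading control, using HRP secondary and ECL.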

| SMILES | viability at 10 µM [1] [%] | viability at 1 µM [2] [%] | viability at 10 µM [3] [%] | viability at 1 µM [4] [%] | viability at 10 µM [5] [%] | viability at 1 µM [6] [%] | further results |
| --- | --- | --- | --- | --- | --- | --- | --- |
| CCCSc1ccc2[nH]c(NC(=O)OCC3(C)COC3)nc2c1 | 89.7 | 87.6 | 79.2 | 87.2 | 87.6 | 83.1 |  |
| CCCSc1ccc2[nH]c(NC(=O)OC3COC3)nc2c1 | 83.8 | 88.3 | 84.5 | 95.2 | 79.2 | 73.2 |  |
| CCCSc1ccc2[nH]c(NC(=O)OCCCN(C)C)nc2c1 | 88.6 | 86.7 | 78.2 | 95.5 | 89.9 | 83.8 |  |
| COC(=O)Nc1nc2cc(Oc3cccc(N4CCN(C)CC4)n3)ccc2[nH]1 | 74 | 83 | 52.1 | 98.1 | 72.6 | 87.8 |  |
| CN(C)CCOC(=O)Nc1nc2cc(C(=O)c3ccc(F)cc3)ccc2[nH]1 | 97.2 | 84.6 | 90.9 | 91.2 | 80.4 | 89.4 |  |
| CC(=O)O[C@H]1C(=O)[C@@]2(C)[C@H]([C@H](OC(=O)c3ccccc3)[C@]3(O)C[C@H](OC(=O)[C@H](O)[C@@H](NC(=O)c4ccccc4)c4ccccc4)C(C)=C1C3(C)C)[C@]1(OC(C)=O)CO[C@@H]1C[C@@H]2O [PACLITAXEL] |  |  |  |  |  |  | EC50 [7]: 10.3 µM |
| COC(=O)Nc1nc2ccc(C(=O)c3ccccc3)cc2[nH]1 [MEBENDAZOLE] |  |  |  |  |  |  | Activity [8]: 5% |
| COC(=O)Nc1nc2cc(C(=O)c3ccccc3)ccc2[nH]1 [MEBENDAZOLE] | 24.9 | 53.9 | 35.8 | 63.4 | 50.8 | 61.5 | EC50 [9]: 700 nM; EC50 [10]: 1210 nM; EC50 [11]: 3.5 µM; EC50 [12]: 1100 nM; EC50 [13]: 900 nM; EC50 [14]: 1100 nM; EC50 [15]: 500 nM; EC50 [16]: 500 nM; EC50 [7]: 1.7 µM; Activity [17]: inactive; Activity [18]: Active; T/C [19]: 0.31 |
| CCCSc1ccc2[nH]c(NC(=O)OCCN(C)C)nc2c1 | 42.8 | 92.7 | 37.9 | 82.5 | 51.8 | 75.5 |  |
| CN(C)CCOC(=O)Nc1nc2cc(C(=O)c3ccccc3)ccc2[nH]1 | 98.8 | 101 | 92.6 | 97.3 | 89.6 | 94.4 |  |
| CN(C)CCCOC(=O)Nc1nc2cc(C(=O)c3ccc(F)cc3)ccc2[nH]1 | 91 | 87.3 | 86.5 | 105 | 88.1 | 85.4 |  |
| O=C(Nc1nc2cc(C(=O)c3ccccc3)ccc2[nH]1)OC1COC1 | 66.8 | 70.6 | 65.5 | 90.9 | 62 | 68 |  |
| COC(=O)Nc1nc2cc(Sc3ccccc3)ccc2[nH]1 [FENBENDAZOLE] |  |  |  |  |  |  | EC50 [9]: 910 nM; EC50 [10]: 2600 nM; Ratio EC50 [20]: 2 |
| COC(=O)Nc1nc2cc(C(=O)c3cccs3)ccc2[nH]1 |  |  |  |  |  |  | Activity [21]: Active; Activity [18]: Active |
| COC(=O)Nc1nc2cc(C(=O)c3ccccc3N(C)C3COC3)ccc2[nH]1 | 38.4 | 100 | 54.8 | 101 | 46.8 | 99 |  |
| COC(=O)Nc1nc2cc(Oc3cccc(N4CCN(C)CC4)c3)ccc2[nH]1 | 33.4 | 86.3 | 32.2 | 73.1 | 47.5 | 77 |  |
| CN(C)CCOC(=O)Nc1nc2cc(Sc3ccccc3)ccc2[nH]1 | 36.6 | 98.1 | 35 | 88.9 | 39.2 | 91.8 |  |
| CCCSc1ccc2[nH]c(NC(=O)OC)nc2c1 [ALBENDAZOLE] |  |  |  |  |  |  | EC50 [9]: 580 nM; EC50 [10]: 1150 nM; Ratio EC50 [20]: 2 |
| COC(=O)Nc1nc2cc(C(=O)c3ccc(F)cc3)ccc2[nH]1 [FLUBENDAZOLE] |  |  |  |  |  |  | EC50 [9]: 670 nM; EC50 [10]: 1430 nM; Ratio EC50 [20]: 2 |
| O=C(Nc1nc2cc(Sc3ccccc3)ccc2[nH]1)OC1COC1 | 79.1 | 80.2 | 87.8 | 107 | 74.8 | 75 |  |
